pKd: −log10 of the molar value.
What was measured:
[1] = Binding affinity to Neisseria gonorrhoeae FA19 multidrug efflux protein NorM expressed in Escherichia coli AG100AX at pH 8.5 by fluorescence polarization assay
Method in brief: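 Rhodamine 6G (1 μM) binding to purified DDM-solubilized His6-NorM, measured by steady-state fluorescence polarization across pH 5.8 to 8.5. Excitation 527 nm, emission 550 nm, 25°C, 5-min equilibration per titration point. KD fitted at each pH.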

[2] = Binding affinity to Neisseria gonorrhoeae FA19 multidrug efflux protein NorM expressed in Escherichia coli AG100AX in presence of 0.02% DDM surfactant by fluorescence polarization assay
Escherichia coli [3] = assay: Antimicrobial activity against AcrAB-deficient Escherichia coli AG100AX harboring pBADomeganorM plasmid containing Neisseria gonorrhoeae multidrug efflux pump NorM after 18 to 24 hrs by two fold dilution method; assay type: functional
[4] = biological target: T1, Multidrug efflux pump subunit AcrB (Escherichia coli (strain K12), UniProt P31224); assay: Binding affinity to Escherichia coli K-12 multidrug efflux protein AcrB at pH 8.4 by equilibrium dialysis method
T1 sequence (P31224 whole entry): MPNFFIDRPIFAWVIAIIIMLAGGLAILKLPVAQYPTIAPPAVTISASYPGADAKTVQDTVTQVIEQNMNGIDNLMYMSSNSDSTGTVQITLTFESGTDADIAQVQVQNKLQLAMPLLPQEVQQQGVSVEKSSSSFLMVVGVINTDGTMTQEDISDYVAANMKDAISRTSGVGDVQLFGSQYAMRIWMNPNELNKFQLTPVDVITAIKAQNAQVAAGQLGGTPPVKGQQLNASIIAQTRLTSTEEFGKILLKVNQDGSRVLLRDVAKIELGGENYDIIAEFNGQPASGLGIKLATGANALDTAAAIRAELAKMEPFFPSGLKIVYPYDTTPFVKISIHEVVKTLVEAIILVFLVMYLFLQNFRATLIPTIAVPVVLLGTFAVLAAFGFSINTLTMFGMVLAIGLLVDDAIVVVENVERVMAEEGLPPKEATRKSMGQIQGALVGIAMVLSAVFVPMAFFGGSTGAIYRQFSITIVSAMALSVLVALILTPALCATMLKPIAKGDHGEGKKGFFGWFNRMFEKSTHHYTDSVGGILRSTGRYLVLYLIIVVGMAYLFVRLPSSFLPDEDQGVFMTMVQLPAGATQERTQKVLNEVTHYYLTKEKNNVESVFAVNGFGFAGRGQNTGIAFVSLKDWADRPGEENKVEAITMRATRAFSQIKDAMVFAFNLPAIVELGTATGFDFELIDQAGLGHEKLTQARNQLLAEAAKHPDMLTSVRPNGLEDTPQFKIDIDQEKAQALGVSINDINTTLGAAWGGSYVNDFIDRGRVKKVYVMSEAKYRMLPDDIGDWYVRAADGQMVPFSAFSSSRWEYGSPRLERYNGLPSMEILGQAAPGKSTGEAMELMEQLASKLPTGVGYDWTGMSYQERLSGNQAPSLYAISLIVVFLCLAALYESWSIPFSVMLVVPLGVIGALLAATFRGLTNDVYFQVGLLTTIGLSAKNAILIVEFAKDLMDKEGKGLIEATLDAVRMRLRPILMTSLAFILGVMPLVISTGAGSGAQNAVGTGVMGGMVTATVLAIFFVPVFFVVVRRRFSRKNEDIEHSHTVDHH

[5] = biological target: T2, Multidrug resistance protein MdtK (Escherichia coli (strain K12), UniProt P37340); assay: Binding affinity to purified detergent-solubilized Escherichia coli K-12 multidrug efflux protein YdhE by equilibrium dialysis method
T2 sequence (P37340 whole entry): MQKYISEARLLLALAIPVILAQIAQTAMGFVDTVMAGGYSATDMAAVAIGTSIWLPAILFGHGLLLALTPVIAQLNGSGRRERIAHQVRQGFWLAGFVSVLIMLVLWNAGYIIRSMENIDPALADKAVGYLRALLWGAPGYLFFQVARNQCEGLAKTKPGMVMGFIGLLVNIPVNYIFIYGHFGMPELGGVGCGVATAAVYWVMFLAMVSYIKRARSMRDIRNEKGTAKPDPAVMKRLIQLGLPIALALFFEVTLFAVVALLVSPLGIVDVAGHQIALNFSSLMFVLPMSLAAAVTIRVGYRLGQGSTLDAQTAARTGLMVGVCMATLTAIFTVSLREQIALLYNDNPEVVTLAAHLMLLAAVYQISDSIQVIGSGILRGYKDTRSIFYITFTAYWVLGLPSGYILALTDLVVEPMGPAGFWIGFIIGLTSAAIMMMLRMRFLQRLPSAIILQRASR
Method in brief: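 YdhE carried a C-terminal His6 tag and was overproduced in E. coli TOP10 by L-arabinose induction. It was solubilized in 1% DDM, then purified by Ni2+-affinity and G-200 sizing in 20 mM HEPES-NaOH pH 7.5 with 0.02% DDM. Purity was >90% by SDS-PAGE. Rhodamine 6G binding was measured by equilibrium dialysis to give the KD and the binding stoichiometry.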

[6] = Binding affinity to Neisseria gonorrhoeae FA19 multidrug efflux protein NorM […] using Scatchard plot in presence of 0.02% DDM surfactant by fluorescence polarization assay
[7] = biological target: T2, Multidrug resistance protein MdtK; assay: Binding affinity to Escherichia coli K-12 multidrug efflux protein YdhE […] in presence of 0.02% DDM surfactant by fluorescence polarization assay
Escherichia coli [8] = assay: Antimicrobial activity against AcrAB-deficient Escherichia coli AG100AX harboring pBADomegaydhE plasmid containing Escherichia coli multidrug efflux pump YdhE after 18 to 24 hrs by two fold dilution method; assay type: functional
[9] = Binding affinity to Neisseria gonorrhoeae FA19 multidrug efflux protein NorM expressed in Escherichia coli AG100AX in presence of => 100 mM NaCl by fluorescence polarization assay
Method in brief: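 NaCl at 100 to 400 mM added to rhodamine 6G (1 μM) binding mixtures with purified His6-NorM in 20 mM HEPES-NaOH pH 7.5, 0.02% DDM.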

Escherichia coli [10] = assay: Antimicrobial activity against AcrAB-deficient Escherichia coli AG100AX harboring pBAD plasmid after 18 to 24 hrs by two fold dilution method; assay type: functional
Method in brief: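 Twofold agar dilution on LB agar containing the antimicrobial, inoculum 10⁴ CFU/spot. Growth was scored after 18–24 h at 37°C, and each MIC determination was repeated at least four times.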

## CC/N=c1\cc2oc3cc(NCC)c(C)cc3c(-c3ccccc3C(=O)OCC)c-2cc1C.Cl [RHODAMINE 6G HYDROCHLORIDE]
[1]
  pKd: 5.59
[2]
  pKd: 5.47
Escherichia coli [3]
  MIC: 12.5 µg/mL
[4]
  pKd: 4.99
[5]
  pKd: 5.52
[6]
  pKd: 5.44
[7]
  pKd: 5.52
Escherichia coli [8]
  MIC: 12.5 µg/mL
[9]
  pKd: 5.60
Escherichia coli [10]
  MIC: 3.12 µg/mL

Source: ChEMBL document CHEMBL1671618, “Functional cloning and characterization of the multidrug efflux pumps NorM from Neisseria gonorrhoeae and YdhE from Escherichia coli” (Antimicrob Agents Chemother, 2008)
